Calls of active or inactive are those of the source.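 The calls were made as follows: active = viability loss with dose, its half-maximal concentration at most ten times the top valid tested dose; inconclusive = flat viability loss of 30 to 70 percent, or poor fit; inactive = the rest.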

One experiment concerns BJeH fibroblast viability, Alamar Blue fluorescence, 48 h. Nature of the experiment: BJeH cell viability loss – BJeH cells, dry powder, set 2, counter-screen for Ras selective lethality project, dose response (AID 493051).
Conditions: not given
The procedure, abridged: (§1)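 system = hTERT-immortalized BJ fibroblasts (BJeH) | signal = Alamar Blue fluorescence (544 nm ex, 590 nm em) | schedule = 48 h compound treatment at 37 °C, ~16 h dye incubation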
In the case of `O=C(c1ccc([N+](=O)[O-])o1)N1CCN(C(c2ccccc2)c2ccccc2)CC1`, the AC50 is 17.7 µM.
Same read-out and setting: for `COc1ccc(C(c2ccc(OC)cc2)N2CCN(C(=O)c3ccc([N+](=O)[O-])o3)CC2)cc1` the value was 6.29 µM; for `Cc1onc(C(=O)N2CCN(C(c3ccccc3)c3ccccc3)CC2)c1[N+](=O)[O-]`, 7.89 µM.
Consider `O=C(NCCNC(c1ccccc1)c1ccccc1)c1ccc([N+](=O)[O-])o1`, for which the concentration at half-maximal activity (AC50) was 3.33 µM.
On the same count and under the same terms, in the case of `O=C(c1ccc([N+](=O)[O-])o1)N1CCCN(C(c2ccccc2)c2ccccc2)CC1` it was 63.2 µM.
The same measure, in the same setting: in the case of `Cc1onc(C(=O)N2CCN(C(c3ccc(Cl)cc3)c3ccc(Cl)cc3)CC2)c1[N+](=O)[O-]` it was 0.628 µM; in that of `COc1ccc(C(c2ccc(OC)cc2)N2CCN(C(=O)c3noc(C)c3[N+](=O)[O-])CC2)cc1`, 9.36 µM.
On the same count and under the same terms, for `Cc1onc(C(=O)N2CCN(C(c3ccccc3)c3ccc(Cl)cc3)CC2)c1[N+](=O)[O-]` (stereo not given) the value was 0.958 µM.
For the compound `Cc1onc(C(=O)N2CCCN(C(c3ccccc3)c3ccccc3)CC2)c1[N+](=O)[O-]`, the AC50 was 5.13 µM.
For the compound `O=C(c1ccc([N+](=O)[O-])o1)N1CCN(C(c2ccc(F)cc2)c2ccc(F)cc2)CC1`, the AC50 was 11.8 µM.
On the same count and under the same terms, for `Cc1onc(C(=O)N2CCN(C(c3ccc(F)cc3)c3ccc(F)cc3)CC2)c1[N+](=O)[O-]` the value was 1.49 µM.

Tested on in the next experiment: not listed separately
Described as above. The note with it: BJeH fibroblast viability, Alamar Blue fluorescence, 48 h; at 48 µM (top of the series). The procedure, abridged:
as §1
As for `Cc1oc(C)c(C(=O)N2CCN(C(c3ccccc3)c3ccccc3)CC2)c1C`, the activity change, negative = viability loss is 49.1% (inactive).
Still for that read-out and setting: for `Cc1onc(C(=O)N2CCN(C(c3ccccn3)c3ccccn3)CC2)c1[N+](=O)[O-]` the value was -5.34% (inactive); for `Cc1onc(C(=O)N2CCN(C(c3ccccc3)c3ccccc3)CC2)c1Br`, 22.7% (inactive); for `CC(C)c1onc(C(=O)N2CCN(C(c3ccccc3)c3ccccc3)CC2)c1[N+](=O)[O-]`, 18.4% (inactive).
As to `O=[N+]([O-])c1ccc(CN2CCN(C(c3ccccc3)c3ccccc3)CC2)o1`, the activity change, negative = viability loss was -9.67% (inactive).
Still for that read-out and setting: in the case of `Cc1onc(C(=O)N2CCN(C(c3ccccc3)c3ccccc3)CC2)c1N` it was 5.64% (inactive); in that of `Cc1onc(C(=O)N2CCN(C(c3ccccc3)c3ccccc3)CC2)c1NS(C)(=O)=O`, 8.49% (inactive).
Same read-out and setting: in the case of `Cc1ccc(C(=O)N2CCN(C(c3ccccc3)c3ccccc3)CC2)c([N+](=O)[O-])c1` it was 19.4% (inactive); in that of `Cc1onc(C(=O)N2CCN(C(c3ccncc3)c3ccncc3)CC2)c1[N+](=O)[O-]`, 4.32% (inactive); in that of `Cc1onc(C(=O)N2CCN(C(c3ccccc3)c3ccccc3)CC2)c1C`, 46.9% (inactive).
Same read-out and setting: for `O=C(c1noc2ccccc12)N1CCN(C(c2ccccc2)c2ccccc2)CC1` the value was 27.9% (inactive); for `CC(=O)Nc1c(C(=O)N2CCN(C(c3ccccc3)c3ccccc3)CC2)noc1C`, 15.6% (inactive); for `Cc1onc(C(=O)NCCNC(c2ccccc2)c2ccccc2)c1[N+](=O)[O-]`, -6.54% (inactive).

Still in this experiment, the particulars now being: BJeH fibroblast viability, Alamar Blue fluorescence, 48 h; at 68 µM (top of the series).
As for `Cc1onc(C(=O)NCc2ccc(F)cc2)c1[N+](=O)[O-]`, the activity change, negative = viability loss is 13.9% (inactive).
On the same count and under the same terms, in the case of `Cc1cc(C(=O)N2CCN(Cc3ccccc3)CC2)no1` it was 3.96% (inactive); in that of `Cc1onc(C(=O)N2CCN(Cc3ccccc3)CC2)c1[N+](=O)[O-]`, 7.25% (inactive).
Still for that read-out and setting: for `COc1ccccc1N1CCN(C(=O)c2noc(C)c2[N+](=O)[O-])CC1` the value was 10.7% (inactive); for `Cc1onc(C(=O)N2CCOCC2)c1[N+](=O)[O-]`, 10.9% (inactive).
Take `CCOC(=O)N1CCN(C(=O)c2noc(C)c2[N+](=O)[O-])CC1`: the activity change, negative = viability loss is 7.91% (inactive).

The record behind these values is PubChem BioAssay AID493051 (Broad Institute, 2011).
